Assay results as given in ChEMBL document CHEMBL2057141, “Imidazolopiperazines: lead optimization of the second-generation antimalarial agents” (J Med Chem, 2012).

How the values were obtained:
Plasmodium falciparum [1] = experiment: Antimalarial activity against Plasmodium falciparum 3D7 after 72 hrs by SYBR green fluorescence assay; format: functional, organism-based; conditions: 3D7, 72 h
Outline: (§1)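 P. falciparum grown in O+ erythrocytes, screened in medium without human serum plus 0.5% Albumax II. Twelve-point half-log dilutions up to 10 μM final. 0.3% parasitemia, 2.5% hematocrit; 72 h at 37 °C under low-oxygen gas. Lysis buffer with SYBR Green added, 24 h at 25 °C, fluorescence read at 485/530 nm.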

Plasmodium falciparum [2] = experiment: Antimalarial activity against Plasmodium falciparum W2 after 72 hrs by SYBR green fluorescence assay; format: functional, organism-based; conditions: W2, 72 h; outline: as §1
[3] = Apparent permeability across apical to basolateral side in human Caco2 cells by LC/MS analysis; format: ADME, cell-based; conditions: Caco-2
Outline: (§2)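 Caco-2 monolayers in 96-well format. Compound measured in apical and basolateral chambers by LC/MS, giving Papp in the A–B and B–A directions. Values reported in cm/s × 10⁶.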

[4] = Metabolic stability in mouse liver microsomes assessed as hepatic extraction ratio by LC/MS/MS analysis; format: ADME, Microsome
Outline: (§3)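 Liver microsomes (human, mouse, rat). Compound depletion followed by LC/MS/MS. Loss of parent used to derive in vitro half-life and hepatic extraction ratio.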

[5] = Permeability of the compound by PAMPA; format: ADME
Outline: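 PAMPA in 96-well filter plates. Permeated compound quantified by UV absorbance at 260–290 nm. Reported as percentage absorbed.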

[6] = Apparent permeability across basolateral to apical side in human Caco2 cells by LC/MS analysis; format: ADME, cell-based; conditions: Caco-2; outline: as §2
[7] = Metabolic stability in rat liver microsomes assessed as hepatic extraction ratio by LC/MS/MS analysis in presence of CYP; format: ADME, Microsome; outline: as §3
[8] = Metabolic stability in mouse liver microsomes assessed as hepatic extraction ratio by LC/MS/MS analysis in presence of CYP; format: ADME, Microsome; outline: as §3
[9] = Metabolic stability in human liver microsomes assessed as hepatic extraction ratio by LC/MS/MS analysis in presence of CYP; format: ADME, Microsome; outline: as §3
[10] = Tmax in Balb/c mouse at 20 mg/kg, po; format: ADME, organism-based; design: dose 20 mg/kg, route oral; conditions: in vivo
Outline: (§4)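 Male Balb/c mice (n = 3 per group). Compound as a 2.5 mg/mL solution in PEG300/D5W 3:1, filtered. Given by lateral tail vein at 5 mg/kg (2 mL/kg) or orally at 20 mg/kg (8 mL/kg). Six serial 50 μL retro-orbital blood samples to 24 h, heparinized plasma. Plasma extracted with acetonitrile:methanol 3:1 with internal standard, LC-MS/MS. Noncompartmental analysis; F = AUCpo×dose_iv/AUCiv×dose_po.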

Plasmodium berghei [11] = experiment: Antimalarial activity against Plasmodium berghei ANKA expressing GFP infected in NMRI mouse assessed as increase of mouse survival at 100 mg/kg, po administered 24 hrs post infection (reference value: 6 to 7 days); format: functional
[12] = Half life in Balb/c mouse at 5 mg/kg, iv; format: ADME, organism-based; design: dose 5 mg/kg, route intravenous; conditions: in vivo; outline: as §4
Mus musculus [13] = experiment: AUC (0 to 24 hrs) in Balb/c mouse at 5 mg/kg, iv; format: ADME, organism-based, Plasma; design: time < 24 hr, dose 5 mg/kg, route intravenous; conditions: in vivo; outline: as §4
Plasmodium berghei [14] = experiment: Antimalarial activity against Plasmodium berghei ANKA expressing GFP infected in NMRI mouse assessed as increase of mouse survival at 30 mg/kg, po administered 24 hrs post infection (reference value: 6 to 7 days); format: functional
[15] = Clearance in Balb/c mouse plasma at 5 mg/kg, iv; format: ADME, organism-based; design: dose 5 mg/kg, route intravenous; outline: as §4
Mus musculus [16] = experiment: AUC (0 to 24 hrs) in Balb/c mouse at 20 mg/kg, po; format: ADME, organism-based, Plasma; design: time < 24 hr, dose 20 mg/kg, route oral; conditions: in vivo; outline: as §4
[17] = Volume of distribution in Balb/c mouse at 5 mg/kg, iv; format: ADME, organism-based; design: dose 5 mg/kg, route intravenous; conditions: in vivo; outline: as §4
[18] = Cmax in Balb/c mouse at 20 mg/kg, po; format: ADME, organism-based; design: dose 20 mg/kg, route oral; conditions: in vivo; outline: as §4
[19] = Half life in Balb/c mouse at 20 mg/kg, po; format: ADME, organism-based; design: dose 20 mg/kg, route oral; conditions: in vivo; outline: as §4
Plasmodium berghei [20] = experiment: Antimalarial activity against Plasmodium berghei ANKA expressing GFP infected in NMRI mouse assessed as reduction of parasite level in blood at 30 mg/kg, po administered 24 hrs post infection measured after 72 hrs post infection by flow cytometry; format: functional; design: scale not given: the % may be the effect or the level left
Outline: (§5)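 Female NMRI mice (20–22 g, n=3) are infected i.v. with 2×10^7 P. berghei GFP ANKA-infected erythrocytes. Oral compound in 75% PEG300/25% D5W is given at 10 mL/kg, once at 24 h or daily at 24/48/72 h post-infection. Parasitemia is read by flow cytometry at 72 h (single dose) or 96 h (triple dose). Activity is % reduction of mean parasitemia versus untreated controls.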

Rattus norvegicus [21] = experiment: Dose normalized AUC (0 to 5 hrs) in Wistar rat at 10 mg/kg, po; format: ADME, organism-based; design: dose 10 mg/kg, route oral; conditions: in vivo
Outline: (§6)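 Rat snapshot PK: two Wistar rats dosed orally at 10 mg/kg, formulated at 2.5 mg/mL in 75% PEG300/25% D5W. Blood (100 μL) taken at 0.5, 1, 3 and 5 h post dose. Plasma pooled by sampling time, then analysed by LC-MS/MS.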

[22] = (§7) Cmax in Wistar rat at 10 mg/kg, po; format: ADME, organism-based; design: dose 10 mg/kg, route oral; conditions: Wistar, in vivo; outline: as §6
Mus musculus [23] = experiment: Oral bioavailability in Balb/c mouse at 20 mg/kg; format: ADME, organism-based; conditions: in vivo; outline: as §4
Plasmodium berghei [24] = experiment: Antimalarial activity against Plasmodium berghei ANKA expressing GFP infected in NMRI mouse assessed as increase of mouse survival at 30 mg/kg, po administered 24 hrs post infection qd for 3 days (reference value: 6 to 7 days); format: functional
[25] = AUC (0 to 5 hrs) in Wistar rat at 10 mg/kg, po; format: ADME, organism-based; design: dose 10 mg/kg, route oral; conditions: plasma
Rattus norvegicus [26] = experiment: as §7; format: ADME, organism-based; design: dose 10 mg/kg, route oral; conditions: in vivo, BLD = below limit of detection; outline: as §6
Plasmodium berghei [27] = experiment: Antimalarial activity against Plasmodium berghei ANKA expressing GFP infected in NMRI mouse assessed as reduction of parasite level in blood at 100 mg/kg, po administered 24 hrs post infection measured after 72 hrs post infection by flow cytometry; format: functional; design: scale not given: the % may be the effect or the level left; outline: as §5
Plasmodium berghei [28] = experiment: Antimalarial activity against Plasmodium berghei ANKA expressing GFP infected in NMRI mouse assessed as reduction of parasite level in blood at 30 mg/kg, po administered 24 hrs post infection qd for 3 days measured after 96 hrs post infection by flow cytometry; format: functional; design: scale not given: the % may be the effect or the level left; outline: as §5
Plasmodium berghei [29] = experiment: Antimalarial activity against Plasmodium berghei ANKA expressing GFP infected in po dosed NMRI mouse assessed as reduction of parasite level in blood administered 24 hrs post infection measured after 72 hrs post infection by flow cytometry; format: functional

## CC(C)[C@H]1c2nc(-c3ccc(F)cc3)c(Nc3ccc(F)c(Cl)c3)n2CCN1C(=O)CN
Plasmodium falciparum [1]
  EC50: 0.343 µM
Plasmodium falciparum [2]
  EC50: 0.47 µM

## Cc1ccc(Nc2c(-c3ccc(F)cc3)nc3n2CCN(C(=O)CN)C3(C)C)cc1
Plasmodium falciparum [1]
  EC50: 0.008 µM
Plasmodium falciparum [2]
  EC50: 0.006 µM

## Cc1ccc(Nc2c(-c3ccc(F)cc3)nc3n2CCNC3(C)C)cc1
Plasmodium falciparum [1]
  EC50: 0.013 µM
Plasmodium falciparum [2]
  EC50: 0.013 µM
[3]
  Papp A→B: 15.6 ×10⁻⁶ cm/s
[4]
  hepatic extraction ratio: 0.77
[5]
  permeability: 99.9%
[6]
  Papp B→A: 6.96 ×10⁻⁶ cm/s
[7]
  hepatic extraction ratio: 0.93
[8]
  hepatic extraction ratio: 0.87
[9]
  hepatic extraction ratio: 0.88

## CC(C)[C@@H]1c2nc(-c3ccc(F)cc3)c(Nc3ccc(F)c(Cl)c3)n2CCN1C(=O)CN
Plasmodium falciparum [1]
  EC50: 0.168 µM
Plasmodium falciparum [2]
  EC50: 0.202 µM

## CC(C)(N)C(=O)N1CCn2c(nc(-c3ccc(F)cc3)c2Nc2ccc(F)cc2)C1(C)C
Plasmodium falciparum [1]
  EC50: 0.01 µM
Plasmodium falciparum [2]
  EC50: 0.009 µM
[3]
  Papp A→B: 1.2 ×10⁻⁶ cm/s
[5]
  permeability: 99.5%
[6]
  Papp B→A: 0.97 ×10⁻⁶ cm/s

## Cc1ccc(Nc2c(-c3ccc(F)cc3)nc3n2CC(=O)NC3)cc1
Plasmodium falciparum [1]
  EC50: 1.08 µM
Plasmodium falciparum [2]
  EC50: 1.17 µM
[3]
  Papp A→B: 15 ×10⁻⁶ cm/s
[4]
  hepatic extraction ratio: 0.7
[5]
  permeability: 80.9%
[6]
  Papp B→A: 14.4 ×10⁻⁶ cm/s
[7]
  hepatic extraction ratio: 0.95
[8]
  hepatic extraction ratio: 0.66
[9]
  hepatic extraction ratio: 0.44

## CC1(C)NCCn2c1nc(-c1ccc(F)cc1)c2Nc1ccc(F)cc1
[10]
  Tmax: 1 h
Plasmodium berghei [11]
  Survival: 9.7 days
[12]
  half-life: 0.8 h
Mus musculus [13]
  AUC: 9.09 µM·h
Plasmodium falciparum [1]
  EC50: 0.005 µM
Plasmodium falciparum [2]
  EC50: 0.005 µM
Plasmodium berghei [14]
  Survival: 7 days
[15]
  clearance: 25.9 mL/min/kg
Mus musculus [16]
  AUC: 19.447 µM·h
[4]
  hepatic extraction ratio: 0.8
[17]
  Vd: 1.2 L/kg
[5]
  permeability: 99.9%
[18]
  Cmax: 6400 nM
[19]
  half-life: 2.95 h
[7]
  hepatic extraction ratio: 0.92
Plasmodium berghei [20]
  Activity: 90%
[8]
  hepatic extraction ratio: 0.8
Rattus norvegicus [21]
  AUC/dose: 0.9 min.ug/ml/(mg/kg)
[9]
  hepatic extraction ratio: 0.92
[22]
  Cmax: 202 nM
Mus musculus [23]
  F: 53%
Plasmodium berghei [24]
  Survival: 12 days
[25]
  AUC(0-t) at 4 h: 0.423 µM·h

## Cc1ccc(Nc2c(-c3ccc(F)cc3)nc3n2CCN(C(=O)C(C)(C)N)C3(C)C)cc1
[10]
  Tmax: 1 h
Plasmodium berghei [11]
  Survival: 16.7 days
[12]
  half-life: 18 h
Mus musculus [13]
  AUC: 7.607 µM·h
Plasmodium falciparum [1]
  EC50: 0.002 µM
Plasmodium falciparum [2]
  EC50: 0.004 µM
[3]
  Papp A→B: 3.5 ×10⁻⁶ cm/s
Plasmodium berghei [14]
  Survival: 15.3 days
[15]
  clearance: 36.1 mL/min/kg
Mus musculus [16]
  AUC: 32.409 µM·h
[17]
  Vd: 7.5 L/kg
[5]
  permeability: 99.5%
[18]
  Cmax: 1640 nM
[6]
  Papp B→A: 2.37 ×10⁻⁶ cm/s
[19]
  half-life: 14.5 h
Rattus norvegicus [26]
  Cmax: BLD
Mus musculus [23]
  F: 107%

## CCN(CC)CCCC(C)Nc1ccnc2cc(Cl)ccc12 (stereo not given) [CHLOROQUINE]
Plasmodium berghei [11]
  Survival: 12.5 days
Plasmodium berghei [27]
  Activity: 99.6%
Plasmodium berghei [28]
  Activity: 99.8%
Plasmodium berghei [14]
  Survival: 9 days
Plasmodium berghei [20]
  Activity: 99.5%
Plasmodium berghei [24]
  Survival: 13.6 days

## CC1(C)c2nc(-c3ccc(F)cc3)c(Nc3ccc(F)c(Cl)c3)n2CCN1C(=O)CN
Plasmodium falciparum [1]
  EC50: 0.027 µM
Plasmodium falciparum [2]
  EC50: 0.024 µM

## CC1(C)CN(C(=O)CN)Cc2nc(-c3ccc(F)cc3)c(Nc3ccc(F)cc3)n21
Plasmodium falciparum [1]
  EC50: 0.08 µM
Plasmodium falciparum [2]
  EC50: 0.076 µM

## CC(C)(N)C(=O)N1CCn2c(nc(-c3ccc(F)cc3)c2Nc2ccc(F)c(F)c2)C1
Plasmodium berghei [29]
  ED99: 26.5 mg/kg
